Compound activity: PubChem, several laboratories
SENP8 block-1 = SENP8 protease inhibitors, primary screen, biochemical, luminescence. purified SENP8, Z-RLRGG-aminoluciferin cleavage. AID 2540, 2010. Sentrin-specific protease 8 (Homo sapiens), Q96LD8. hit rate 1.2% among 330,000. inhibition, % at 10 µM; in the data active means inhibition above about 50%
Target sequence (Q96LD8 whole entry, looked up): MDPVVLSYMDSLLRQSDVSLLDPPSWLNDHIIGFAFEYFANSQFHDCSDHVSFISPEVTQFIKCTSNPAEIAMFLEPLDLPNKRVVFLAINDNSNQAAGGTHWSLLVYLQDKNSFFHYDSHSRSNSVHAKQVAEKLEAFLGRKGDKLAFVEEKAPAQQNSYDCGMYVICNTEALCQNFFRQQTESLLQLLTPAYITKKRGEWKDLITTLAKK
SENP6 block = SENP6 protease inhibitors, primary screen, biochemical, luminescence, uHTS. Recombinant SENP6 catalytic domain, aminoluciferin luminescence. inhibition, % at 10 µM. Sentrin-specific protease 6 (Homo sapiens), Q9GZR1. hit rate 1.8% among 330,000;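 active means inhibition above about 50% at the single tested dose, limit read from the data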;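 further: plate controls were DMSO wells with enzyme for no effect and DMSO wells lacking enzyme for full effect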
SENP7 inh = SENP7 protease inhibitors, primary screen, biochemical, luminescence, uHTS. inhibition, % at 5 µM. recombinant SENP7, Z-RLRGG-aminoluciferin luminescence, 40 min. Sentrin-specific protease 7 (Homo sapiens), Q9BQF6. hit rate 1.5% among 330,000;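 active means inhibition above about 50% at the single test dose, limit read from the data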;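 further: plate controls were DMSO with enzyme for no effect and no enzyme buffer wells for full effect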
SENP1 FRET inh = human SENP1 catalytic domain inhibitors, primary screen, biochemical, FRET, uHTS. inhibition, % at 10 µM. recombinant SENP1 catalytic domain, CyPet-SUMO1-YPet FRET cleavage. Sentrin-specific protease 1 (Homo sapiens), Q9P0U3. hit rate 0.21% among 360,000;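 active means inhibition at least 30% at 10 µM, raw YFP signal under a set limit, fluorescence ratio 0.5 to 1.5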;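 further: 0% = enzyme with DMSO and 100% = no enzyme wells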
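System: Recombinant human SENP1 catalytic domain, His6-tagged | Incubation: Enzyme reaction for 50 min at room temperature, dark | Medium: Tris pH 8 with BME, BSA, NP40 and catalase | Also added: 25 nM SUMO1 FRET substrate | Compound: 10 µM single point, 0.5% DMSO | Measured by: FRET fluorescence in CFP and YFP emission channels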
SENP8 block-2 = human SENP8 protease inhibitors, primary screen, biochemical, fluorescence, Nedd8 protein substrate, uHTS. Sentrin-specific protease 8 (Homo sapiens), Q96LD8. recombinant SENP8. inhibition, % at 20 µM. hit rate 0.64% among 360,000; in the data active means inhibition mostly above about 40%, no sharp cut-off; inactive means mostly below about 27%
Platelet DG rel = inhibitors of platelet dense granule secretion, primary screen, cell-based, MLPCN, human platelets. human platelet-rich plasma, SFLLRN dense granule ATP release, luminescence. inhibition, %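 (compounds screened at 7.5 µM in platelet-rich plasma)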. hit rate 0.22% among 300,000. AID 1663, 2009;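 active means mean replicate score, as percent of positive control, at or above 50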
SENP8 conf = SENP8 protease inhibitors, retest, confirmation, biochemical, luminescence, single concentration. shares compounds with SENP7 inh. Recombinant SENP8, Z-RLRGG-aminoluciferin luminescence, 60 min. inhibition, % at 12.5 µM. hit rate 40% among 6,200;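 active means mean inhibition across replicates above about 50%, limit read from the data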
SENP6 conf = SENP6 protease inhibitors, confirmation, biochemical, luminescence, single concentration | hit rate 58% among 6,200 | AID 488915, 2010 | recombinant SENP6, Z-RLRGG-aminoluciferin luminescence | inhibition, % at 12.5 µM | shares compounds with SENP7 inh
SENP7 confirm = SENP7 protease inhibitors, retest, confirmation, biochemical, luminescence, single concentration; shares compounds with SENP7 inh; recombinant SENP7, Z-RLRGG-aminoluciferin luminescence, 40 min; inhibition, % at 12.5 µM; hit rate 69% among 6,200
Casp3 select = caspase-3 protease inhibitors, confirmation, selectivity assay for SENP inhibitor project, biochemical, single concentration; shares compounds with SENP7 inh; purified caspase-3, Z-DEVD-aminoluciferin luminescence, 60 min; inhibition, % at 12.5 µM; hit rate 60% among 6,200; AID 488918, 2010;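 active means mean inhibition above about 50%, limit read from the data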;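 further: plate controls were enzyme with DMSO for no effect and wells without caspase-3 for full effect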
Target sequence (P42574 28-227 limits assumed): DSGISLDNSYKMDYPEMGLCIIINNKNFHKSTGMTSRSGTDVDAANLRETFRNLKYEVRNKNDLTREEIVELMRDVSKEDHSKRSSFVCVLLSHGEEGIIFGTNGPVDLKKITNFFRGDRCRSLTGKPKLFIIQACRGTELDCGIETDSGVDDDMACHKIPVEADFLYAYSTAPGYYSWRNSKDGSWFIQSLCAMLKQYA
Luc interf = counter-screen for SENP inhibitors: luminescence interference. shares compounds with SENP7 inh. Pre-incubated SENP8/Z-RLRGG-aminoluciferin, luciferase luminescence interference. inhibition, % at 12.5 µM. hit rate 39% among 6,200. AID 488919;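 active means mean inhibition above about 50% when retested at one dose, limit read from the data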;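 further: plate controls were DMSO wells with completed reaction for no effect and substrate without enzyme for full effect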
* marks the source's active call; other numbers are inactive results. The list is not random: actives were taken first. Their share in the collection is about 2.6%.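 How the source made its calls, unless noted: active means mean inhibition above about 50% in the one-dose retest (limit read from the data); inactive means the rest.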

`CCOC(=O)c1csc(-c2sccc2Br)n1` gave SENP8 block-1 94*, SENP6 block 94*, SENP7 inh 98*, SENP1 FRET inh 1, SENP8 block-2 23, Platelet DG rel 17, SENP8 conf 96*, SENP6 conf 98*, SENP7 confirm 102*, Casp3 select 97* and Luc interf 93*.
Screening CCC(C(=O)Nc1ccc2c(c1)OCCO2)n1nnc2ccccc2c1=O (stereo not drawn) returned SENP8 block-1 6, SENP6 block 13, SENP7 inh 3, SENP1 FRET inh 0, SENP8 block-2 4 and Platelet DG rel 2.
For CC(=O)c1cccc(NC(=O)c2ccc(CN3CCc4ccccc4C3)cc2)c1 the results were SENP8 block-1 9, SENP6 block 12, SENP7 inh -1, SENP1 FRET inh 2, SENP8 block-2 22 and Platelet DG rel -1.
For COc1ccccc1/C=N/Nc1nncc2ccccc12 the results were SENP8 block-1 20, SENP6 block 43, SENP7 inh 37, SENP1 FRET inh 4, SENP8 block-2 1 and Platelet DG rel 28.
For COc1ccc(CN2CCCC(C(=O)c3ccc4c(c3)OCO4)C2)c(F)c1 (stereo not drawn) the results were SENP8 block-1 5, SENP6 block 13, SENP7 inh 4, SENP1 FRET inh 2, SENP8 block-2 6 and Platelet DG rel 5.
`CCOc1nc(-c2ccccc2)ccc1-c1noc(-c2cccs2)n1` gave SENP8 block-1 -13, SENP6 block -13, SENP7 inh -8, SENP1 FRET inh -29, SENP8 block-2 -101 and Platelet DG rel 6.
For COC(=O)c1cccc(NC(=O)c2onc3c2CCCC3)c1 the results were SENP8 block-1 76*, SENP6 block 92*, SENP7 inh 79*, SENP1 FRET inh 1, SENP8 block-2 19, Platelet DG rel -2, SENP8 conf -4, SENP6 conf 47, SENP7 confirm 79*, Casp3 select 61* and Luc interf 65*.
`C/C(=N/N=C/c1ccc(N(C)C)cc1)c1ccccc1` gave SENP8 block-1 98*, SENP6 block 97*, SENP7 inh 101*, SENP1 FRET inh -35, SENP8 block-2 -43, Platelet DG rel 56*, SENP8 conf 3, SENP6 conf 80*, SENP7 confirm 101*, Casp3 select 67* and Luc interf 26.
For COc1ccc(Nc2nc3ccccc3n2C)cc1 the results were SENP8 block-1 33, SENP6 block 56*, SENP7 inh 35, SENP1 FRET inh 1, SENP8 block-2 12, Platelet DG rel 5, SENP8 conf 21, SENP6 conf 22, SENP7 confirm 69*, Casp3 select 72* and Luc interf 49.
`CC1(C)CC(=O)C=C(c2ccc(-c3cnn(Cc4ccccc4)c3)cc2)C1=O` gave SENP1 FRET inh 16 and SENP8 block-2 4.
